How the values were obtained:
Vero cells = assay: Cytotoxicity for Vero cells; type: cell-based
[1] = system: Toxoplasma gondii (tachyzoites); assay: T. gondii tachyzoites growth assay; type: cell-based; conditions: tachyzoites expressing red fluorescent protein in hTERT cells
Procedure, shortened: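 hTERT host cells grown in high-glucose DMEM with 1% fetal bovine serum, 2 mM glutamine and 1 mM pyruvate at 37 °C in humid 5% CO2. They were inoculated with 4 × 10⁴ RFP-expressing tachyzoites/well in the same medium. Plates were incubated at 37 °C and read daily through covered lids, bottom fluorescence ex 544/em 590 nm. EC50 was fitted as I = Imax·C/(EC50 + C), with Imax = 100%.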

Trypanosoma cruzi = conditions: protection not as efficient as ketoconazole (positive control); cited from earlier work
T. cruzi (amastigotes) = conditions: clinically more relevant form of T. cruzi; cited from earlier work
[2] = system: epimastigotes (EP strain); conditions: ergosterol and its 24-ethyl analogue; cited from earlier work

| SMILES | Cytotoxicity on Vero cells ED50 (Vero cells; Alamar Blue assay) [µM] | Toxoplasma gondii (tachyzoites) ED50 [1] | further results |
| --- | --- | --- | --- |
| O=[N+]([O-])c1cccc(Oc2ccc(OCCOC3CCCCO3)cc2)c1 (stereo not drawn) [Compound 10, 4-(3-Nitrophenoxy)phenoxyethyl Tetrahydro-2H-pyran-2-yl Ether] | > 50 |  |  |
| N#CSCCOc1ccc(Oc2cccc([N+](=O)[O-])c2)cc1 [Compound 13, 4-(3-Nitrophenoxy)phenoxyethyl Thiocyanate] | > 50 |  |  |
| COc1ccc(Oc2ccc(OCCSC#N)cc2)cc1 [Compound 21, 4-(4-Methoxyphenoxy)phenoxyethyl Thiocyanate] | > 100 |  |  |
| COc1cccc(Oc2ccc(OCCSC#N)cc2)c1 [Compound 22, 4-(3-Methoxyphenoxy)phenoxyethyl Thiocyanate] | > 50 | 6.7 ± 3.1 µM |  |
| c1cncc(Oc2ccc(OCCOC3CCCCO3)cc2)c1 (stereo not drawn) [Compound 25, 4-(Pyridin-3-yloxy)phenoxyethyl Tetrahydro-2H-pyran-2-yl Ether] | > 50 | vanishing antiparasitic activity |  |
| N#CSCCOc1ccc(Oc2cccnc2)cc1 [Compound 28, 4-(Pyridin-3-yloxy)phenoxyethyl Thiocyanate] | > 50 | 7.5 ± 0.8 µM |  |
| N#CSCCOc1cccc(Oc2ccccc2)c1 [Compound 36, 3-Phenoxyphenoxyethyl Thiocyanate] | > 50 |  |  |
| COc1ccc(Oc2cccc(OCCSC#N)c2)cc1 [Compound 37, 3-(4-Methoxyphenoxy)phenoxyethyl Thiocyanate] | > 50 |  |  |
| N#CSCCOc1ccc(Oc2ccccc2)cc1 [WC-9, 4-Phenoxyphenoxyethyl thiocyanate] |  |  | Cytotoxicity on Vero cells ED50 (Vero cells; African green monkey): > 50 µM; effect on parasitemia in murine models of Chagas disease (Trypanosoma cruzi): able to impair parasitemia; IC50 against T. cruzi amastigotes (T. cruzi (amastigotes)): low nanomolar range; depletion of parasite endogenous sterols [2]: almost complete disappearance of the parasite sterols |

From publication PMC3831659 (European journal of medicinal chemistry, 2013)
